Converted amounts (≈) assume the structure as drawn. The source made the active and inactive calls. The rule behind the calls is not given here.
Legend:
Scedosporium apiospermum [1] = test: Antifungal activity against Scedosporium apiospermum IHEM 14464 infected in immunosuppressed OF1 mouse assessed as reduction in kidney fungal burden at 1.5 mg/kg/day, ip administered 24 hrs postinfection for 10 days measured after 20 days; type: functional, organism-based
[2] = Antifungal activity against Scedosporium aurantiacum IHEM 15458 infected in immunosuppressed OF1 mouse assessed as prolonged survival of mouse at 1.5 mg/kg/day, ip administered 24 hrs postinfection for 10 days measured after 20 days; type: functional, organism-based
Summary of the method: (§1)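 Male OF1 mice immunosuppressed 1 day before infection with cyclophosphamide 200 mg/kg i.p. plus 5-fluorouracil 150 mg/kg i.v. Infection: 1 × 10^4 CFU of PDA-grown conidia in 0.2 ml saline via lateral tail vein. Treatment 1.5 mg/kg/day i.p., started 24 h post-challenge, given for 10 days; 10 mice/group; checked daily to day 20. Kaplan-Meier mean survival, log rank test.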

Scedosporium apiospermum [3] = test: Antifungal activity against Scedosporium apiospermum CBS 117407 infected in immunosuppressed OF1 mouse assessed as prolonged survival of mouse at 1.5 mg/kg/day, ip administered 24 hrs postinfection for 10 days measured after 20 days; type: functional, organism-based; summary of the method: as §1
Scedosporium aurantiacum [4] = test: Antifungal activity against Scedosporium aurantiacum CBS 116910 infected in immunosuppressed OF1 mouse assessed as reduction in kidney fungal burden at 1.5 mg/kg/day, ip administered 24 hrs postinfection for 10 days measured after 20 days; type: functional, organism-based
Scedosporium boydii [5] = test: Antifungal activity against Scedosporium boydii FMR 6694 by broth dilution method; type: functional
Scedosporium boydii [6] = test: Antifungal activity against Scedosporium boydii FMR 8627 by broth dilution method; type: functional
Scedosporium boydii [7] = test: Antifungal activity against Scedosporium boydii FMR 8627 infected in immunosuppressed OF1 mouse assessed as prolonged survival of mouse at 1.5 mg/kg/day, ip administered 24 hrs postinfection for 10 days measured after 20 days; type: functional, organism-based; summary of the method: as §1
Scedosporium boydii [8] = test: Antifungal activity against Scedosporium boydii FMR 6694 infected in immunosuppressed OF1 mouse assessed as prolonged survival of mouse of mouse at 1.5 mg/kg/day, ip administered 24 hrs postinfection for 10 days measured after 20 days; type: functional, organism-based; summary of the method: as §1
Scedosporium apiospermum [9] = test: Antifungal activity against Scedosporium apiospermum IHEM 14464 by broth dilution method; type: functional
[10] = Antifungal activity against Scedosporium aurantiacum IHEM 15458 by broth dilution method; type: functional
Scedosporium boydii [11] = test: Antifungal activity against Scedosporium boydii FMR 6694 infected in immunosuppressed OF1 mouse assessed as reduction in kidney fungal burden at 1.5 mg/kg/day, ip administered 24 hrs postinfection for 10 days measured after 20 days; type: functional, organism-based
Scedosporium boydii [12] = test: Antifungal activity against Scedosporium boydii FMR 8627 infected in immunosuppressed OF1 mouse assessed as reduction in kidney fungal burden at 1.5 mg/kg/day, ip administered 24 hrs postinfection for 10 days measured after 20 days; type: functional, organism-based
[13] = Antifungal activity against Scedosporium aurantiacum CBS 116910 by broth dilution method; type: functional
Scedosporium apiospermum [14] = test: Antifungal activity against Scedosporium apiospermum CBS 117407 infected in immunosuppressed OF1 mouse assessed as reduction in kidney fungal burden at 1.5 mg/kg/day, ip administered 24 hrs postinfection for 10 days measured after 20 days; type: functional, organism-based
Scedosporium apiospermum [15] = test: Antifungal activity against Scedosporium apiospermum CBS 117407 by broth dilution method; type: functional
[16] = Antifungal activity against Scedosporium aurantiacum CBS 116910 infected in immunosuppressed OF1 mouse assessed as prolonged survival of mouse at 1.5 mg/kg/day, ip administered 24 hrs postinfection for 10 days measured after 20 days; type: functional, organism-based; summary of the method: as §1
Scedosporium aurantiacum [17] = test: Antifungal activity against Scedosporium aurantiacum IHEM 15458 infected in immunosuppressed OF1 mouse assessed as reduction in kidney fungal burden at 1.5 mg/kg/day, ip administered 24 hrs postinfection measured on day 4 postinfection
Scedosporium apiospermum [18] = test: Antifungal activity against Scedosporium apiospermum IHEM 14464 infected in immunosuppressed OF1 mouse assessed as prolonged survival of mouse at 1.5 mg/kg/day, ip administered 24 hrs postinfection for 10 days measured after 20 days; type: functional, organism-based; summary of the method: as §1

SMILES: C[C@@H]1[C@H](O)[C@@H](C)/C=C/C=C/C=C/C=C/C=C/C=C/C=C/[C@H](O[C@@H]2O[C@H](C)[C@@H](O)[C@H](N)[C@@H]2O)C[C@@H]2O[C@](O)(C[C@@H](O)C[C@@H](O)[C@H](O)CC[C@@H](O)C[C@@H](O)CC(=O)O[C@H]1C)C[C@H](O)[C@H]2C(=O)O [AMPHOTERICIN B]
- Activity (Scedosporium apiospermum [1]): inactive
- Activity [2]: inactive
- Activity (Scedosporium apiospermum [3]): inactive
- Activity (Scedosporium aurantiacum [4]): inactive
- MIC (Scedosporium boydii [5]): 32 µg/mL (≈ 34.6 µM)
- MIC (Scedosporium boydii [6]): 8 µg/mL (≈ 8.66 µM)
- Activity (Scedosporium boydii [7]): inactive
- Activity (Scedosporium boydii [8]): inactive
- MIC (Scedosporium apiospermum [9]): 32 µg/mL (≈ 34.6 µM)
- MIC [10]: 32 µg/mL (≈ 34.6 µM)
- Activity (Scedosporium boydii [11]): inactive
- Activity (Scedosporium boydii [12]): inactive
- MIC [13]: 32 µg/mL (≈ 34.6 µM)
- Activity (Scedosporium apiospermum [14]): inactive
- MIC (Scedosporium apiospermum [15]): 8 µg/mL (≈ 8.66 µM)
- Activity [16]: inactive
- Activity (Scedosporium aurantiacum [17]): inactive
- Activity (Scedosporium apiospermum [18]): inactive

— ChEMBL document CHEMBL1649314, “Experimental murine scedosporiosis: histopathology and azole treatment” (2010)
